# Test results from PubChem BioAssay AID638 (SRMLSC, 2007).
# Out of some 1,300 compounds screened, about 65 (5%) were called active. These entries were drawn from the full list. Entries with a potency or affinity are not part of this list. Values without a mark were called inactive.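 How the source made its calls: active means growth inhibition reaching a set limit at one or more tested doses; inactive means the rest.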
# Experiment: wild-type E. coli BW25113 antibacterial activity – OD615, dose response (AID 638)
# Settings: at 100 µM (top of the series) unless noted
# Summary of the method: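 Material – E. coli BW25113 wild type · Medium – Kanamycin-supplemented LB broth · Doses – compound dilution series for dose-response · Incubation – 20 h compound exposure, 37 °C · Technique – optical density (absorbance) at 615 nm · Read-out basis – IC50 from 4-parameter logistic, bounds fixed 0–100% · Control set – chloramphenicol at 30 µM final as inhibition control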
row,SMILES,growth inhibition
1,CN(c1ccccc1C(=O)Nc1ccc(S(=O)(=O)N2CCCCC2)cc1)S(C)(=O)=O,-1.44%
2,CCN(CC)c1ccc(C(=O)Nc2cccc(F)c2)cc1,0.51%
3,N#Cc1c(NC(=O)c2ccc(Br)o2)n(-c2ccccc2)c2nc3ccccc3nc12,-13.4%
4,O=c1c2ccccc2nc(SCc2cn3ccsc3n2)n1-c1ccccc1F,-8.01%
5,COc1cc(-c2nc(Cc3ccccc3Cl)no2)cc(OC)c1OC,8.5%
6,O=C(Nc1nnc(-c2ccc(F)cc2)o1)c1ccco1,1.59%
7,COc1ccc(C2CC(c3ccccc3)n3nc(NC(=O)c4cccs4)nc3N2)cc1 (stereo not drawn),3.83%
8,Cc1onc(-c2ccccc2)c1C(=O)Nc1nnc(COc2ccc(Cl)cc2)s1,-9.06%
9,CC(C)OCCCNc1ncnc2c1[nH]c1ccccc12,8.07%
10,CC(OC(=O)c1ccccc1NCc1ccco1)C(=O)Nc1ncc(Cl)cc1Cl (stereo not drawn),11.2%
11,c1csc(-c2nc3nc4ccccc4nc3n2Cc2ccc3c(c2)OCO3)c1,-7.29%
12,CCc1c(O)nc(SCC(=O)Nc2ccc(C)cc2)n(C2CCCCC2)c1=O,-10.1%
13,CCn1cc(C(=O)O)c(=O)c2cc(OC)ccc21,19.6%
14,CCCCCCOC(=O)C(C#N)c1nc2ccccc2nc1N1CCN(C)CC1 (stereo not drawn),12.3%
15,CCn1c(SC)nnc1-c1sc2cc(Cl)ccc2c1Cl,2.34%
16,Cc1onc(-c2ccccc2)c1C(=O)OCC(=O)c1ccccc1,1.87%
17,N=c1n(CCN2CCOCC2)c2ccccc2n1CC(=O)c1ccc(Cl)c(Cl)c1,-3.82%
18,CCCCn1c(NC(=O)c2ccccc2)c(C#N)c2nc3ccccc3nc21,-8.7%
19,Cn1c(=O)c2c(SCc3cccnc3)nc(CC(C)(C)C)nc2n(C)c1=O,1.92%
20,CCSc1nnc(NC(=O)CSc2nccn2-c2cccc(C)c2C)s1,2.99%
21,Cc1ccccc1S(=O)(=O)Cc1ccc(C(=O)N2CCN(c3cccc(C)c3C)CC2)o1,7.63%
22,O=C(CN(Cc1ccc2c(c1)OCO2)C(=O)CSc1nc2ccccc2o1)NC1CCCCC1,-6.97%
23,CCn1cc(C(=O)O)c(=O)c2cnc(N3CCN(C(=O)Nc4ccccc4)CC3)nc21,5.93%
24,CC1CCC(C(C)C)C(OC(=O)COC(=O)c2ccc(=O)[nH]c2)C1 (stereo not drawn),1.53%

row,SMILES,growth inhibition
1,N#Cc1nc(Cc2cccc3ccccc23)oc1NCc1ccc(F)cc1,20% (active)
2,O=c1n(Cc2ccccc2)c2cc(Cl)cnc2n1Cc1ccccc1,6.2%
3,O=C(Cn1c2c(c(-c3ccccc3)cc1=O)CCCC2)N1CCCCCC1,3.36%
4,C=C(C)Cn1c(N2CCC(Cc3ccccc3)CC2)nc2c1c(=O)[nH]c(=O)n2C,-2.32%
5,O=C(C1CC1)N1CCc2cc(S(=O)(=O)NCCC3=CCCCC3)ccc21,9.41%
6,CCn1c(=O)c(C(=O)Nn2c(C)nc3ccccc3c2=O)c(O)c2ccccc21,2.63%
7,COc1ccc(C2c3sc(=O)[nH]c3SC3C4CCC(C4)C23)cc1 (stereo not drawn),0.8%
8,CCOC(=O)N1CCN(C(=O)COc2ccc(S(=O)(=O)Nc3ccc(OCC)cc3)cc2)CC1,3.01%
9,CCCc1nc(SCC(=O)N2CCC(Cc3ccccc3)CC2)c2c(=O)n(C)c(=O)n(C)c2n1,-7.24%
10,CCOc1ccc(S(=O)(=O)Nc2cccc(Cl)c2)cc1,20% (active)
11,Cc1cccc(C)c1NC(=O)C(c1cccs1)N(Cc1ccco1)C(=O)Cn1nnc2ccccc21 (stereo not drawn),-8.04%
12,Cc1ccc(O)c(C(=O)CC(=O)c2cccc(F)c2)c1,11.9%
13,O/N=C(\c1ccc(Cl)cc1)c1cc2ccccc2o1,8.62%
14,O=C1CC(c2ccco2)CC2=C1C1c3ccccc3C(=O)N1c1ccccc1N2 (stereo not drawn),-3.27%
15,COC(=O)c1c(NC(=O)Cc2cccs2)sc2c1CCCC2,2.67%
16,CCc1ccc2[nH]c(=O)c(C(c3nnnn3CCOC)N3CCN(c4ccc(F)cc4)CC3)cc2c1 (stereo not drawn),-0.14%
17,O=C(COn1nnc2ccc(C(F)(F)F)cc21)Nc1nnc(-c2ccccc2)o1,-3.92%
18,c1csc(-c2noc(COc3ccc4c(c3)CCCC4)n2)c1,14.2%
19,COc1nc(N(c2ccccc2)c2ccccc2)nc(-n2ccnc2)n1,12.7%
20,COc1ccc(-c2nnc(SCc3cc(C)cc(C)c3)o2)cc1,-1.05%
21,O=C(Nc1nnc(-c2ccccc2)o1)c1nc2ccccc2s1,-11.8%
22,CC(C)COC(=O)NCCOC(=O)Nc1cccc(Cl)c1,18.9%
23,COc1ccc(S(=O)(=O)Nc2ccc(S(=O)(=O)N3CCCCC3)cc2)cc1,-5.18%
24,N#CC1=C(N)NC(SCc2ccccc2)=C(C#N)C12CCCCC2,12.1%

row,SMILES,growth inhibition
1,Clc1ccc(C2=Nn3c(nnc3-c3n[nH]c4c3CCC4)SC2)cc1Cl,1.98%
2,CCCCCSc1nnc(-c2cc(Br)ccc2N)c(=O)[nH]1,-4.38%
3,c1ccc(-c2nc(N3CCCCCC3)c3ccccc3n2)nc1,17.1% [at 50 µM]
4,CCOC(=O)c1cn(CC)c2cc(N3CCCCC3)c(F)cc2c1=O,-6.06%
5,CCC(CC)c1nnc(NC(=O)c2c(-c3ccccc3)noc2C)s1,9.3%
6,CCSc1nnc(NC(=O)c2nc(-c3ccccc3)n(-c3ccccc3)n2)s1,-4.83%
7,O=C(Nc1ccc(S(=O)(=O)N2CCCc3ccccc32)cc1)C1CCCO1 (stereo not drawn),-2.99%
8,C=C(C)COc1ccc(-c2n[nH]c(C)c2-c2ccccc2OC)c(O)c1,8.4%
9,O=c1[nH]c(=O)n(C2CCCCCC2)c(O)c1C=NCc1ccc(F)cc1,-0.14%
10,O=C(Nc1ccccc1N1CCCCC1)c1cccs1,1.03%
11,CN1C(=O)C2(OCC(COc3ccc(Cl)cc3)O2)c2ccccc21 (stereo not drawn),-7.83%
12,Cc1nc2c(C(=O)NCCC3=CCCCC3)c[nH]n2c(=O)c1Cl,5.42%
13,CCn1c2ccccc2c2cc(NC(=O)c3ccco3)ccc21,-3.49%
14,Cc1cccc(NC(=O)c2cc(NC(=O)C3CCCCC3C(=O)O)ccc2N2CCCCC2)c1 (stereo not drawn),-4.25%
15,CCOC(=O)C1CN(c2cc3c(cc2F)c(=O)c(C(=O)O)cn3CC)OC1C(=O)OCC (stereo not drawn),3.92%
16,C(=C\c1ccccc1)/CN1CCN(c2ncnc3c2oc2ccccc23)CC1,-1.65%
17,COc1ccc(-c2cc3nc4c(c(N5CCC6(CC5)OCCO6)n3n2)CCCC4)cc1,0.64%
18,N#Cc1cn(CCOc2ccccc2F)c2ccccc12,-0.93%
19,Nc1nc(CN2CCN(c3cccc(Cl)c3)CC2)nc(N2CCCc3ccccc32)n1,4.24%
20,CCOC(=O)c1ccccc1NC(=O)C(C)Oc1ccccc1 (stereo not drawn),-0.25%
21,c1ccc(-n2nnnc2Oc2cccc3cccnc23)cc1,2.63%
22,COc1ccccc1N1CCN(Cc2nc(N)nc(Nc3ccc(C)c(Cl)c3)n2)CC1,8.69%
23,Cn1c(=O)c2c(nc(N3CCCCCC3)n2Cc2cccc3ccccc23)n(C)c1=O,-1.26%
24,CN(C)c1ccc(/C=N/n2ncc3ccccc32)cc1,-3.99%

row,SMILES,growth inhibition
1,O=C1c2ccccc2C(O)(Cc2ccccc2)N1C1CCCCC1 (stereo not drawn),-0.01%
2,Cc1ccc(-n2c(=O)[nH]cc(C(=O)Nc3ccc4c(c3)OCCO4)c2=O)cc1C,-5.27%
3,O=C(Nc1nc2n(n1)C(c1ccc(Cl)cc1)CC(c1ccc(Cl)cc1)N2)c1ccco1 (stereo not drawn),13% (active)
4,O=C(NC1CCCC1)c1sc(=S)n2c1[nH]c(=O)c1ccccc12,-2.92%
5,CSCCOC(=O)C1=C(C)NC(=O)CC1c1ccccc1Cl (stereo not drawn),3.74%
6,COc1ccc(C)cc1NC(=O)CSc1nnc(COc2ccccc2)n1Cc1ccco1,0.64%
7,Cc1onc(-c2c(F)cccc2Cl)c1C(=O)Nc1nc2c(s1)CCCC2,-5.05%
8,CC(C)(C)C(=O)Cn1c(=N)n(Cc2ccccc2)c2ccccc21,1.06%
9,CCCCCOC(=O)c1ccc(NC(=O)c2ccco2)cc1,-0.06%
10,CCn1c(C(=O)N2CCC(Cc3ccccc3)CC2)cc2sccc21,-18.6%
11,Cc1cccc(Nc2nc(-c3ccccn3)cs2)n1,4.37%
12,O=C(CSc1nnc2scc(-c3ccccc3)n12)Nc1nsc(-c2ccccc2)n1,-9.04%
13,O=C(Nc1ccc2nc(-c3cccs3)[nH]c2c1)c1ccco1,15%
14,C=CCn1c(NC(C)c2cc(Cl)ccc2O)nc2ccccc21 (stereo not drawn),13.7%
15,O=C(NCc1ccco1)C(c1cccs1)N(C(=O)C1COc2ccccc2O1)c1cccc(O)c1 (stereo not drawn),1.03%
16,CCCN(CCC)C(=O)CSc1nc2ccccc2c(=O)n1C1CCCC1,-6.85%
17,CCOc1ccccc1N1CCN(Cc2ccc(Br)s2)CC1,-0.45%
18,O=C(Nc1nnc(-c2ccc(Cl)cc2)o1)c1ccccc1Br,5.98% [at 50 µM]
19,COc1ccc(CNC(=O)c2cc(-c3ccccc3OC)on2)cc1,10.6%
20,Cc1cc(-c2ccco2)c(C#N)c2nc3ccccc3n12,-4.65%
21,CCc1cc2c3c(c(=O)oc2cc1O)CCCC3,-5.58%
